High-throughput results deposited in PubChem BioAssay by several laboratories.
An excerpt weighted towards active compounds, which were near 2.2% of everything screened.
FLuc inhib CS: inhibits firefly luciferase, flagging false hits in luciferase inhibition screens; P08659; ATPLite firefly luciferase biochemical luminescence, 10 min; inhibition, % at 10 µM; 1.5% of 200,000 active;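 active = inhibition above about 50% when tested at 10 µM, limit read from the data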
Wee1 stabilizer: blocks degradation of human Wee1 kinase | HeLa Luc-Wee1K328M stability, luciferase luminescence; 100% = proteasome inhibitor MG132 effect | reporter increase, % at 5 µM | AID 1321 | 1.2% of 220,000 active | P30291;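 active = activation above the mean of all tested compounds plus 3 SD, set per screening run, cut at about 8.8% in these data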;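 also: cells exposed to compound for 20 h before luminescence read; 0% = DMSO alone and 100% = MG132 at 30 µM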
Target sequence (P30291 whole entry K328M): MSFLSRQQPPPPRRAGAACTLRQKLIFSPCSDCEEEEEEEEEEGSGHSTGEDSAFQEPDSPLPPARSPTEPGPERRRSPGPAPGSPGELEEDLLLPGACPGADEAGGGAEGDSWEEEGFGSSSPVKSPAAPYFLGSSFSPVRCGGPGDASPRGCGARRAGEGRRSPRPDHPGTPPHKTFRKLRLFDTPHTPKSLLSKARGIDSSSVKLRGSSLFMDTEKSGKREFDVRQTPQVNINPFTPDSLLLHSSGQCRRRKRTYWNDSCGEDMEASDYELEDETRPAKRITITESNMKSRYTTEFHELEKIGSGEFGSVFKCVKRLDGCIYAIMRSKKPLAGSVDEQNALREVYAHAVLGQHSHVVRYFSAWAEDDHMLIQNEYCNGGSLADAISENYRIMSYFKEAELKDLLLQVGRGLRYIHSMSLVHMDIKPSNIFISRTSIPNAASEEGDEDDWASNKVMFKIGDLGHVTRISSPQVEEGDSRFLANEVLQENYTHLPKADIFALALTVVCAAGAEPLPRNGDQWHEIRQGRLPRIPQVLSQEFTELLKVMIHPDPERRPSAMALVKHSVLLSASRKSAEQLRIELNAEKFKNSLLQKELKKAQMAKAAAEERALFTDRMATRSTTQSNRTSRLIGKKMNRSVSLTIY
FLuc stim CS: affects firefly luciferase, flagging false hits in luciferase stimulation screens; AID 1027; 200,000 tested, under 10 active; activation factor at 10 µM; ATPlite luciferase biochemical, luminescence, 10 min; 0 = ATP-free wells, 1 = DMSO control;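 active = luciferase activation factor, scaled between plate controls, of at least 2 with compound at 10 µM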
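Material: Luciferase/luciferin reagent mix | Doses: Test compounds dosed from 2 mM stocks in 100% DMSO | Timing: 10 min incubation after luciferase reagent addition, room temperature | Measured by: Luminescence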
PKD1 inh: blocks activity of human protein kinase D1. Q15139. PKD1 kinase fluorescence polarization assay. inhibition, % (test concentration not listed). 0.056% of 200,000 active. AID 797; in the data active = inhibition above about 50%
PPC-1+TRAIL kill: kills PPC-1 cancer cells in the presence of TRAIL. PPC-1 cells + TRAIL, ATPLite viability luminescence. cell killing (% activity), % at 4 µM or 5 µM. 0.41% of 220,000 active;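 active = cell killing above 50% in the first pass at 4 µM, then a duplicate retest at 5 µM averaging 50% or more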;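 also: plate controls were cells with TRAIL plus DMSO for no effect and medium-only wells lacking cells for full effect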
TRAIL sens C8: sensitizes caspase-8 expressing cells to TRAIL; NB7+C8 cells + TRAIL, ATPlite viability luminescence; inhibition (viability loss, TRAIL sensitization), % at 10 µM; 1% of 360,000 active; AID 624354;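 active = compounds causing at least 50% loss of cell viability in the single-dose screen, relative to plate controls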
Wee1 degr conf: human Wee1 degradation inhibition, confirmation; activation, % at 5 µM; shares compounds with Wee1 stabilizer; HeLa Luc-Wee1K328M degradation, luminescence; vehicle 0%, proteasome-blocked wells 100%; 4% of 1,100 active; in the data active = activation above about 8.9%
PPC-1 tox: kills PPC-1 cells | shares compounds with PPC-1+TRAIL kill | PPC-1 viability, ATPlite luminescence, overnight | cytotoxicity, % at 5 µM | 50% of 1,200 active | AID 1447;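 active = reconfirmed compounds whose average cytotoxicity reaches 50% or more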;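 also: 0% = DMSO-treated cells and 100% = wells holding medium but no cells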
* hit, by the source's call.

CCOC(=O)N1CCN(C(=O)c2cc(-c3ccncc3)nc3ccccc23)CC1 was read as TRAIL sens C8 27.6.
Screening CC(=C/c1ccccc1)/C=N/NC(=O)c1ccccn1 returned Wee1 stabilizer 32.4*, PPC-1+TRAIL kill 81.5*, TRAIL sens C8 85.5*, Wee1 degr conf -2.5 and PPC-1 tox 81.2*.
`C/C(=N\NC(=O)c1ccc(F)cc1)c1cccc(NC(=O)c2cccc(F)c2)c1` gave TRAIL sens C8 5.5.
COC(=O)c1ccccc1NC(=O)Cn1c(CCC(=O)O)ccc1-c1cccs1 was read as FLuc inhib CS -5.0, Wee1 stabilizer 16.6*, FLuc stim CS 1.1, PKD1 inh -2.2, PPC-1+TRAIL kill 6.5, TRAIL sens C8 7.2, Wee1 degr conf 7.0 and PPC-1 tox 14.9.
For CN1CCN(c2ccc(NC(=O)c3ccc([N+](=O)[O-])o3)cc2Cl)CC1 the results were TRAIL sens C8 43.2.
`Cn1c(SCc2ccccc2Cl)nc2c1c(=O)[nH]c(=O)n2C` gave TRAIL sens C8 9.5.
`CCCN1C(=O)C(=O)c2cc(Cl)ccc21` gave TRAIL sens C8 8.1.
`CCOc1ccc(-c2cc(C(=O)N3CCN(C)CC3)c3ccccc3n2)cc1` gave FLuc inhib CS 83.4*, Wee1 stabilizer 17.1*, FLuc stim CS 0.2, PKD1 inh -2.2, PPC-1+TRAIL kill 72.0*, TRAIL sens C8 74.7*, Wee1 degr conf 1.1 and PPC-1 tox 67.3*.
COc1ccccc1/C=C1/C(=O)N(c2ccccc2)N=C1C was read as TRAIL sens C8 -22.0.
COCc1cc(C)nc2sc(C(=O)Nc3nccs3)c(N)c12 was read as FLuc inhib CS 5.6, Wee1 stabilizer 4.0, FLuc stim CS 0.9, PKD1 inh -4.9, PPC-1+TRAIL kill -24.3 and TRAIL sens C8 -14.2.
For COCCn1nnnc1C(c1cc2cc(C)ccc2[nH]c1=O)N1CCN(C2CCCCC2)CC1 (stereo not given) the results were FLuc inhib CS -0.8, Wee1 stabilizer -0.7, FLuc stim CS 1, PKD1 inh -5.4, PPC-1+TRAIL kill 23.3 and TRAIL sens C8 0.3.
`Cc1ccc(/C=N/NC(=O)c2ccc3c(c2)OCCO3)s1` gave Wee1 stabilizer 12.2*, PPC-1+TRAIL kill 37.3, TRAIL sens C8 29.9, Wee1 degr conf 10.8* and PPC-1 tox 42.8.
For C=CCNC(=O)/C(=C/c1cccc([N+](=O)[O-])c1)NC(=O)c1ccccc1 the results were FLuc inhib CS -6.9, Wee1 stabilizer 0.4, FLuc stim CS 1.1, PKD1 inh 2.8, PPC-1+TRAIL kill 2.2, TRAIL sens C8 2.6 and PPC-1 tox 5.8.
For CCNC(=O)C1(C)CCN(Cc2ccccc2C#N)C1 (stereo not given) the results were TRAIL sens C8 -27.0.
`CCCCCCCCCn1c2c(c(=N)c3c1CCC3)CCCC2` gave FLuc inhib CS -1.6, Wee1 stabilizer 11.4*, FLuc stim CS 1, PKD1 inh -0.2, PPC-1+TRAIL kill 48.5, TRAIL sens C8 30.6, Wee1 degr conf 0.0 and PPC-1 tox 49.8.
COc1ccc(-n2nc3cc(C)c(NC(C)=O)cc3n2)cc1 was read as FLuc inhib CS 81.3*, Wee1 stabilizer 11.9*, FLuc stim CS 0.2, PKD1 inh -0.2, PPC-1+TRAIL kill 64.0*, TRAIL sens C8 73.6*, Wee1 degr conf -4.3 and PPC-1 tox 60.2*.
For CC(c1ccccc1)N1CC(C(=O)Nc2ccc(F)cc2)CC1=O (stereo not given) the results were TRAIL sens C8 -8.0.
CCOC(=O)N1CCN(C(=O)c2cc(-c3ccc(OCC)cc3)nc3ccccc23)CC1 was read as FLuc inhib CS 92.4*, Wee1 stabilizer 11.8*, FLuc stim CS 0.1, PKD1 inh -16.7, PPC-1+TRAIL kill 82.2*, TRAIL sens C8 88.8*, Wee1 degr conf 21.9* and PPC-1 tox 83.0*.
